Common to all, as to format: functional
Assay [1] is filed under the species Cavia porcellus. Put plainly: Effect on guinea pig T cell proliferation was tested by measuring the incorporation of [3H]-thymidine uptake at the concentration of 100 uM. The method in brief: (§1)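 Strain 2 female guinea pigs were immunized with 100 μg OVA in CFA split over the footpads. At day 14 they received mineral oil ip, and the exudate was collected 4 days later. T cells were enriched on nylon wool. 2×10^5 cells per well were cultured with 10% irradiated (2100 rads) exudate cells, OVA (10 μg/mL) and compound, for 72 h at 37 °C in 5% CO2. [3H]thymidine (1 μCi) was added 18-24 h before harvest. Triplicate wells; mean Δcpm ± SD.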

The species named for assay [2] is Cavia porcellus. The experiment in a line: [3H]-Thymidine uptake was determined by liquid scintillation spectroscopy in Macrophages pretreated with 500 uM 21 at 37 degree C for 18 h. The essentials:
(§2)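 Guinea pig PELs and irradiated (2100 rads) exudate macrophages were each preincubated with compound (1 mM or 500 μM, depending on agent) for 18 h at 37 °C, then washed. Macrophages were pulsed with OVA 100 μg/mL for 1 h at 37 °C and washed. Cells were viability-adjusted by trypan blue and mixed, with or without OVA 10 μg/mL. Culture ran 72 h at 37 °C with [3H]thymidine read by scintillation, as mean Δcpm × 10^-3.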

The species entered for assay [3] is Cavia porcellus. The experiment in a line: [3H]-Thymidine uptake was determined by liquid scintillation spectroscopy in ovalbumin (OVA) pulsed compound 2 treated Macrophages. The method in brief: as §2
For assay [4], the species on record is Cavia porcellus. Put plainly: [3H]thymidine uptake was determined by liquid scintillation spectroscopy in compound 2 treated Macrophages. The essentials: as §2
Assay [5] is filed under the species Cavia porcellus. Put plainly: [3H]thymidine uptake was determined by liquid scintillation spectroscopy in compound 21 pretreated OVA pulsed Macrophages plus OVA (10 ug/mL). The essentials:
as §2

The species entered for assay [6] is Cavia porcellus. The experiment in a line: Effect on guinea pig T cell proliferation was tested by measuring the incorporation of [3H]thymidine uptake at the concentration of 500 uM. The essentials:
as §1

The species entered for assay [7] is Cavia porcellus. The experiment in a line: [3H]thymidine uptake was determined by liquid scintillation spectroscopy in OVA pulsed compound 21 pretreated Macrophages pretreated with 500 uM of 21 at 37 degree C for 18 h. The method in brief: as §2
The species entered for assay [8] is Cavia porcellus. Put plainly: Effect on guinea pig T cell proliferation was tested by measuring the incorporation of [3H]-thymidine uptake at the concentration of 0 uM. The essentials: as §1
The species entered for assay [9] is Cavia porcellus. Put plainly: Effect on guinea pig T cell proliferation was tested by measuring the incorporation of [3H]thymidine uptake at the concentration of 10 uM. The essentials:
as §1

Assay [10] is filed under the species Cavia porcellus. The experiment in a line: Effect on guinea pig T cell proliferation was tested by measuring the incorporation of [3H]thymidine uptake at the concentration of 250 uM. The method in brief:
as §1

The species named for assay [11] is Cavia porcellus. Put plainly: Effect on guinea pig T cell proliferation was tested by measuring the incorporation of [3H]thymidine uptake at the concentration of 1000 uM. The essentials:
as §1

Assay [12] is filed under the species Cavia porcellus. Put plainly: [3H]-Thymidine uptake was determined by liquid scintillation spectroscopy in compound 21 treated Macrophages pretreated with 500 uM of 21 at 37 degree C for 18 h. The essentials:
as §2

Assay [13] is filed under the species Cavia porcellus. Put plainly: [3H]-Thymidine uptake was determined by liquid scintillation spectroscopy in 21 pretreated OVA pulsed Macrophages plus OVA (10 ug/mL) pretreated with 500 uM of 21 at 37 degree C for 18 h. The essentials:
as §2

Assay [14] is filed under the species Cavia porcellus. Put plainly: [3H]thymidine uptake was determined by liquid scintillation spectroscopy in Macrophages. The method in brief: as §2
For assay [15], the species on record is Cavia porcellus. The experiment in a line: [3H]thymidine uptake was determined by liquid scintillation spectroscopy in ovalbumin pulsed Macrophages. The essentials:
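Pretreatment protocol. Strain 2 female guinea pigs immunized with OVA in CFA (100 μg OVA; 0.1 mL/foot); mineral oil given ip at day 14, peritoneal exudate collected 4 days later. Nylon-wool-enriched T cells (PELs) and irradiated (2100 rads) exudate macrophages each incubated with sugar derivative 18 h at 37 °C, then washed. Macrophages pulsed with OVA 100 μg/mL for 1 h at 37 °C and washed. Viability adjusted by trypan blue; populations mixed and cultured 72 h at 37 °C. [3H]thymidine (1 μCi) added 18-24 h before harvest; read by liquid scintillation as mean Δcpm ×10^-3.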

Assay [16] is filed under the species Cavia porcellus. Put plainly: Inhibitory activity against [3H]thymidine uptake by cinnamyl 1-thioglycosides in guinea pig T cell proliferation. The method in brief: as §1
For assay [17], the species on record is Cavia porcellus. The experiment in a line: [3H]-Thymidine uptake was determined by liquid scintillation spectroscopy in compound 21 pretreated Macrophages plus OVA (ug/mL) pretreated with 500 uM of 21 at 37 degree C for 18 h. The method in brief:
as §2

The species named for assay [18] is Cavia porcellus. Put plainly: Effect on guinea pig T cell proliferation was tested by measuring the incorporation of [3H]thymidine uptake at the concentration of 750 uM. The method in brief:
as §1

For assay [19], the species on record is Cavia porcellus. Put plainly: [3H]thymidine uptake was determined by liquid scintillation spectroscopy in 3 treated Macrophages plus OVA (10 ug/mL). The method in brief: as §2
The species entered for assay [20] is Cavia porcellus. Put plainly: [3H]-Thymidine uptake was determined by liquid scintillation spectroscopy in OVA pulsed Macrophages pretreated with 500 uM of 21 at 37 degree C for 18 h. The essentials: as §2

The text below walks through data of ChEMBL document CHEMBL1123901, “Inhibition of delayed hypersensitivity reactions by cinnamyl 1-thioglycosides” (J Med Chem, 1987).

In the case of `CC1OC(SC/C=C/c2ccccc2)C(O)C(O)C1O` (stereo in doubt; 21), the Activity in the assay filed under Cavia porcellus [1] was 66.3 Δcpm x10e-3; in the assay filed under Cavia porcellus [6] it was 0.11 Δcpm x10e-3; in the assay listed under Cavia porcellus [8] it was 89.1 Δcpm x10e-3; in the assay filed under Cavia porcellus [9], 86.5 Δcpm x10e-3; in the assay filed under Cavia porcellus [10] it was 26.7 Δcpm x10e-3; in the assay filed under Cavia porcellus [11], 0 Δcpm x10e-3. For the same compound, the Activity in the assay filed under Cavia porcellus [18] was 0 Δcpm x 10^-3. For the same compound, the “Delta cpm x10e-3” value in the assay listed under Cavia porcellus [2] amounted to 1.34; in the assay listed under Cavia porcellus [3], 13.97; in the assay listed under Cavia porcellus [4] it was 2.26; in the assay filed under Cavia porcellus [5], 11.14; in the assay filed under Cavia porcellus [7] it was 2.63; in the assay filed under Cavia porcellus [12], 1.62. For the same compound, the “Delta cpm x10e-3” value in the assay filed under Cavia porcellus [13] is reported as 3.82; in the assay filed under Cavia porcellus [14] it was 1.46; in the assay listed under Cavia porcellus [15] it was 45.43; in the assay listed under Cavia porcellus [17] it was 2.63; in the assay filed under Cavia porcellus [19], 14.22; in the assay listed under Cavia porcellus [20], 29.03. In addition, half-maximal inhibition in the assay listed under Cavia porcellus [16] (t-cell) (IC50) was put at 102 µM.
Take `OCC1OC(SCCCc2ccccc2)C(O)C(O)C1O` (stereo unspecified): the Activity is 59 Δcpm x10e-3 in the assay filed under Cavia porcellus [1]; 34.2 Δcpm x10e-3 in the assay filed under Cavia porcellus [6]; 72.8 Δcpm x10e-3 in the assay filed under Cavia porcellus [8]; 70.3 Δcpm x10e-3 in the assay filed under Cavia porcellus [9]; 39.7 Δcpm x10e-3 in the assay listed under Cavia porcellus [10]; 0 Δcpm x10e-3 in the assay listed under Cavia porcellus [11]. Moreover, the Activity in the assay listed under Cavia porcellus [18] is 18.5 Δcpm x 10^-3. In addition, the IC50 in the assay listed under Cavia porcellus [16] (Cavia porcellus, T-cell, 72 h) was determined as 402 µM.
For `NCC1OC(SC/C=C/c2ccccc2)C(O)C(O)C1O` (stereo unspecified), the Activity was 101 Δcpm x10e-3 in the assay filed under Cavia porcellus [1]; 1.23 Δcpm x10e-3 in the assay filed under Cavia porcellus [6]; 81 Δcpm x10e-3 in the assay listed under Cavia porcellus [8]; 120 Δcpm x10e-3 in the assay filed under Cavia porcellus [9]; 71.1 Δcpm x10e-3 in the assay listed under Cavia porcellus [10]; 0.01 Δcpm x10e-3 in the assay listed under Cavia porcellus [11]. In addition, in the assay listed under Cavia porcellus [18], the Activity is 0.02 Δcpm x 10^-3.
With `OCC1OC(OCC2OC(SCC=Cc3ccccc3)C(O)C(O)C2O)C(O)C(O)C1O` (stereo unspecified), the Activity in the assay listed under Cavia porcellus [1] was 54.9 Δcpm x10e-3; in the assay listed under Cavia porcellus [6], 28.9 Δcpm x10e-3; in the assay listed under Cavia porcellus [8], 86.9 Δcpm x10e-3; in the assay listed under Cavia porcellus [9], 64.2 Δcpm x10e-3; in the assay filed under Cavia porcellus [10], 34.1 Δcpm x10e-3; in the assay listed under Cavia porcellus [11], 3.85 Δcpm x10e-3. In the assay filed under Cavia porcellus [18], this compound registered an Activity of 13.04 µM. In the assay filed under Cavia porcellus [16] (Cavia porcellus, T-cell), this compound gave a concentration for half-maximal inhibition (IC50) of 340 µM.
As for `CC1OC(SC/C=C/c2ccccc2)C(O)C(O)C1O` (stereo in doubt; 6), the Activity was 101 Δcpm x10e-3 in the assay filed under Cavia porcellus [1]; 36.4 Δcpm x10e-3 in the assay filed under Cavia porcellus [6]; 93.5 Δcpm x10e-3 in the assay listed under Cavia porcellus [8]; 115 Δcpm x10e-3 in the assay filed under Cavia porcellus [9]; 59.7 Δcpm x10e-3 in the assay listed under Cavia porcellus [10]; 5.97 Δcpm x10e-3 in the assay filed under Cavia porcellus [11]. Besides, in the assay filed under Cavia porcellus [18], the Activity is 12.8 Δcpm x 10^-3. Moreover, the half-inhibitory concentration (IC50) in the assay filed under Cavia porcellus [16] (t-cell) came to 750 µM.
For `OCC1OC(SC/C=C/c2ccccc2)C(O)C(O)C1O` (stereo in doubt; 3), the Activity in the assay filed under Cavia porcellus [1] was 66.7 Δcpm x10e-3; in the assay filed under Cavia porcellus [6], 62.7 Δcpm x10e-3; in the assay listed under Cavia porcellus [8], 80.3 Δcpm x10e-3; in the assay filed under Cavia porcellus [9] it was 75.3 Δcpm x10e-3; in the assay filed under Cavia porcellus [10] it was 67.8 Δcpm x10e-3; in the assay filed under Cavia porcellus [11], 42 Δcpm x10e-3. Further, the Activity in the assay listed under Cavia porcellus [18] is 38.4 Δcpm x 10^-3. The midpoint of inhibition in the assay listed under Cavia porcellus [16] (Cavia porcellus, T-cell, 72 h), the IC50, lay at 871 µM.
On to `CC(=O)NCC1OC(SC/C=C/c2ccccc2)C(O)C(O)C1O` (stereo unspecified), for which the Activity in the assay filed under Cavia porcellus [1] is 66.6 Δcpm x10e-3; in the assay filed under Cavia porcellus [6], 39.3 Δcpm x10e-3; in the assay listed under Cavia porcellus [8] it was 79.8 Δcpm x10e-3; in the assay filed under Cavia porcellus [9], 70.7 Δcpm x10e-3; in the assay filed under Cavia porcellus [10], 52.9 Δcpm x10e-3; in the assay listed under Cavia porcellus [11] it was 36 Δcpm x10e-3. In the assay filed under Cavia porcellus [18], the Activity is 38.8 Δcpm x 10^-3.
As to `O=C(CCCCC1CCSS1)NCC1OC(SC/C=C/c2ccccc2)C(O)C(O)C1O` (stereo unspecified), the Activity in the assay filed under Cavia porcellus [1] was 2.97 Δcpm x10e-3; in the assay filed under Cavia porcellus [6] it was 0 Δcpm x10e-3; in the assay listed under Cavia porcellus [8], 93.2 Δcpm x10e-3; in the assay listed under Cavia porcellus [9] it was 75.2 Δcpm x10e-3; in the assay listed under Cavia porcellus [10], 0 Δcpm x10e-3; in the assay filed under Cavia porcellus [11], 0.08 Δcpm x10e-3. The Activity in the assay filed under Cavia porcellus [18] is 0 Δcpm x 10^-3.
In the case of `COCC1OC(SC/C=C/c2ccccc2)C(O)C(O)C1O` (stereo unspecified), the Activity was 36.2 Δcpm x10e-3 in the assay listed under Cavia porcellus [1]; 0 Δcpm x10e-3 in the assay filed under Cavia porcellus [6]; 88 Δcpm x10e-3 in the assay filed under Cavia porcellus [8]; 97 Δcpm x10e-3 in the assay listed under Cavia porcellus [9]; 1.23 Δcpm x10e-3 in the assay listed under Cavia porcellus [10]; 0 Δcpm x10e-3 in the assay filed under Cavia porcellus [11]. Also, the Activity in the assay listed under Cavia porcellus [18] was 0 Δcpm x 10^-3. The same compound showed an IC50 in the assay filed under Cavia porcellus [16] (Cavia porcellus, T-cell, 72 h) of 41 µM.
Take `CCCC(=O)NCC1OC(SC/C=C/c2ccccc2)C(O)C(O)C1O` (stereo unspecified): the Activity in the assay listed under Cavia porcellus [1] is 45 Δcpm x10e-3; in the assay listed under Cavia porcellus [6], 0 Δcpm x10e-3; in the assay listed under Cavia porcellus [8] it was 85.8 Δcpm x10e-3; in the assay filed under Cavia porcellus [9], 68.4 Δcpm x10e-3; in the assay listed under Cavia porcellus [10] it was 1.73 Δcpm x10e-3; in the assay filed under Cavia porcellus [11], 0.07 Δcpm x10e-3. The Activity in the assay filed under Cavia porcellus [18] was 0 Δcpm x 10^-3.
With `CC1OC(SC/C=C/c2ccccc2)C(O)C(O)C1O` (stereo in doubt; 5), the Activity is 130 Δcpm x10e-3 in the assay filed under Cavia porcellus [1]; 66.6 Δcpm x10e-3 in the assay listed under Cavia porcellus [6]; 147 Δcpm x10e-3 in the assay listed under Cavia porcellus [8]; 144 Δcpm x10e-3 in the assay listed under Cavia porcellus [9]; 109 Δcpm x10e-3 in the assay filed under Cavia porcellus [10]; 17.5 Δcpm x10e-3 in the assay listed under Cavia porcellus [11]. Besides, the Activity in the assay listed under Cavia porcellus [18] is 31.8 Δcpm x 10^-3. This compound showed a half-inhibitory concentration (IC50) in the assay filed under Cavia porcellus [16] (t-cell) of 525 µM.

A word on the IC50: it is the concentration needed to halve the response being measured.
